Results as given in ChEMBL document CHEMBL1121449, “Synthesis and antineoplastic activity of hydroquinone dialdehydes” (J Med Chem, 1980).
“And” between values parts separate entries of the source, which are not always exact repeats. Equal entries are not always repeated.

Legend:
Mus musculus [1] = assay: Tested for number of animal surviving at least 50 days out of 30 animals treated at dose of 10 mg/kg; assay type: functional
How it was run: (§1)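 Female CD-1 mice, Sarcoma 180 ascites, 0.1 mL of 10^7 cells/mL given ip. Drug in 0.9% NaCl, 5% ethanol, Tween 80, serially diluted with saline. Dosed ip at 0.5 mL daily for 6 days from 24 h post-implant; daily dose based on starting mean weight. T/C is the mean survival of treated mice dying before 50 days vs controls. Survivors are those alive ≥50 days out of those treated.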

Mus musculus [2] = assay: Tested for number of animal surviving at least 50 days out of 30 animals treated at dose of 5 mg/kg; assay type: functional; how it was run: as §1
Mus musculus [3] = assay: Tested for change in body weight from onset to termination at dose of 2.5 mg/kg; assay type: functional
How it was run: (§2)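 Female CD-1 mice inoculated ip with 0.1 mL of 10^7 Sarcoma 180 ascites cells/mL. Drug in 0.9% NaCl with 5% ethanol and Tween 80, serially diluted in saline, given ip once daily for 6 days starting 24 h after implantation. Dose based on mean starting weight. Controls received saline. Weight change recorded from day 0 to day 7, as % change.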

Mus musculus [4] = assay: Tested for mean survival time treated animal not surviving 50 days as a percentage at dose of 20 mg/kg; assay type: functional; how it was run: as §1
Mus musculus [5] = assay: Tested for mean survival time of Mice bearing Ehrlich carcinoma not surviving 50 days as a percentage at dose of 5 mg/kg; assay type: functional
How it was run: (§3)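 Female CD-1 mice, Ehrlich ascites carcinoma, 0.1 mL of 10^7 cells/mL given ip. Drug in 0.9% NaCl with 5% ethanol and trace Tween 80, serially diluted with saline. Dosed ip at 0.5 mL once daily for 6 days from 24 h post-implant; saline controls. T/C is the mean survival of treated mice dying before 50 days as % of controls. Survivors are those alive ≥50 days.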

Mus musculus [6] = assay: Tested for Mice bearing […] 755 surviving at least 50 days out of 5 animal treated at dose of 20 mg/kg; assay type: functional
How it was run: (§4)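 Female AKD2F1 mice, adenocarcinoma 755, 0.1 mL of 10^7 cells/mL given ip. Vehicle 0.9% NaCl/5% ethanol/Tween 80, serially diluted with saline. Dosed ip at 0.5 mL once daily for 6 consecutive days starting 24 h post-implant; saline controls. T/C is the mean survival of non-50-day survivors as % of controls. Survivors are those alive ≥50 days.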

Mus musculus [7] = assay: Tested for mean survival time treated animal not surviving 50 days as a percentage at dose of 10 mg/kg; assay type: functional; how it was run: as §1
[8] = Tested for inhibition of growth of sarcoma 180 cells in culture; assay type: functional, cell-based; conditions: Mus musculus
How it was run: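 Sarcoma 180 cells in suspension in Fischer's medium with 10% horse serum and penicillin/streptomycin, seeded at 10^4 cells/mL. Drug added from 10× stocks in 10% Me2SO/PBS, final 1–100 μM. Control cultures contained 1% Me2SO. Triplicate Coulter counts at 24, 48 and 72 h. IC50 read from a plot of inhibition of cell-number increase at 72 h versus concentration.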

Mus musculus [9] = assay: Tested for number of animal surviving at least 50 days out of 10 animals treated at dose of 2.5 mg/kg; assay type: functional; how it was run: as §1
Mus musculus [10] = assay: Tested for change in body weight from onset to termination at dose of 15 mg/kg; assay type: functional; how it was run: as §2
Mus musculus [11] = assay: Tested for mean survival time of Mice bearing […] 755 not surviving 50 days as a percentage at dose of 20 mg/kg; assay type: functional; how it was run: as §4
Mus musculus [12] = assay: Tested for Mice bearing Ehrlich carcinoma surviving at least 50 days out of 10 animal treated at dose of 5 mg/kg; assay type: functional; how it was run: as §3
Mus musculus [13] = assay: (§5) Tested for change in body weight from onset to termination at dose of 10 mg/kg; assay type: functional; how it was run: as §2
Mus musculus [14] = assay: Tested for mean survival time treated animal not surviving 50 days as a percentage at dose of 5 mg/kg; assay type: functional; how it was run: as §1
Mus musculus [15] = assay: Tested for number of animal surviving at least 50 days out of 15 animals treated at dose of 15 mg/kg; assay type: functional; how it was run: as §1
Mus musculus [16] = assay: Tested for change in body weight of Mice bearing […] 755 from onset to termination at dose of 5 mg/kg; assay type: functional
How it was run: (§6)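 Adenocarcinoma 755 implanted ip (0.1 mL of 10^7 cells/mL) in female AKD2F1 mice. Daily ip dosing for 6 days beginning 24 h after implantation, vehicle 0.9% NaCl/5% ethanol/Tween 80, lower doses by saline dilution. Control mice received saline. Weight difference between day 0 and day 7 taken as % change and used as a toxicity measure.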

Mus musculus [17] = assay: Tested for change in body weight of Mice bearing […] 755 from onset to termination at dose of 10 mg/kg; assay type: functional; how it was run: as §6
Mus musculus [18] = assay: Tested for Mice bearing Ehrlich carcinoma surviving at least 50 days out of 10 animal treated at dose of 10 mg/kg; assay type: functional; how it was run: as §3
Mus musculus [19] = assay: Tested for change in body weight from onset to termination at dose of 5 mg/kg; assay type: functional; how it was run: as §2
Mus musculus [20] = assay: Tested for mean survival time treated animal not surviving 50 days as a percentage at dose of 15 mg/kg; assay type: functional; how it was run: as §1
Mus musculus [21] = assay: Tested for change in body weight of Mice bearing Ehrlich carcinoma from onset to termination at dose of 5 mg/kg; assay type: functional
How it was run: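 Female CD-1 mice given ip implants of Ehrlich carcinoma (0.1 mL of 10^7 cells/mL). Drug in saline containing 5% ethanol and Tween 80, injected ip once daily for 6 consecutive days from 24 h post-implant. Controls received 0.9% NaCl. % body weight change measured between tumor implantation (day 0) and day 7.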

Mus musculus [22] = assay: Tested for mean survival time of Mice bearing Ehrlich carcinoma not surviving 50 days as a percentage at dose of 10 mg/kg; assay type: functional; how it was run: as §3
Mus musculus [23] = assay: Tested for change in body weight from onset to termination at dose of 20 mg/kg; assay type: functional; how it was run: as §2
Mus musculus [24] = assay: Tested for mean survival time treated animal not surviving 50 days as a percentage at dose of 2.5 mg/kg; assay type: functional; how it was run: as §1
Mus musculus [25] = assay: Tested for mean survival time of Mice bearing Ehrlich carcinoma not surviving 50 days as a percentage at dose of 20 mg/kg; assay type: functional; how it was run: as §3
Mus musculus [26] = assay: Tested for Mice bearing […] 755 surviving at least 50 days out of 5 animal treated at dose of 5 mg/kg; assay type: functional; how it was run: as §4
Mus musculus [27] = assay: Tested for Mice bearing […] 755 surviving at least 50 days out of 5 animal treated at dose of 10 mg/kg; assay type: functional; how it was run: as §4
Mus musculus [28] = assay: Tested for mean survival time of Mice bearing […] 755 not surviving 50 days as a percentage at dose of 5 mg/kg; assay type: functional; how it was run: as §4
Mus musculus [29] = assay: Tested for change in body weight of Mice bearing […] 755 from onset to termination at dose of 20 mg/kg; assay type: functional; how it was run: as §6
Mus musculus [30] = assay: Tested for number of animal surviving at least 50 days out of 10 animals treated at dose of 20 mg/kg; assay type: functional; how it was run: as §1
Mus musculus [31] = assay: Tested for Mice bearing Ehrlich carcinoma surviving at least 50 days out of 10 animal treated at dose of 20 mg/kg; assay type: functional; how it was run: as §3
Mus musculus [32] = assay: as §5; assay type: functional; remark: listed apart in the source
How it was run: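 Tumor-bearing mice were dosed ip once daily for 6 consecutive days from 24 h after ip tumor implantation; saline controls. Each group was weighed on day 7, the day after the last injection, and the change from the implantation day (day 0) was expressed as % body-weight change, used as a toxicity measure.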

Mus musculus [33] = assay: Tested for mean survival time of Mice bearing […] 755 not surviving 50 days as a percentage at dose of 10 mg/kg; assay type: functional; how it was run: as §4
Mus musculus [34] = assay: Tested for number of animal surviving at least 50 days out of 10 animal treated at dose of 20 mg/kg; assay type: functional; how it was run: as §1
Mus musculus [35] = assay: Tested for number of animal surviving at least 50 days out of 10 animal treated at dose of 15 mg/kg; assay type: functional; how it was run: as §1
Mus musculus [36] = assay: Tested for number of animal surviving at least 50 days out of 5 animal treated at dose of 5 mg/kg
Mus musculus [37] = assay: Tested for mean survival time treated animal not surviving 50 days as a percentage at dose of 1.25 mg/kg; assay type: functional; how it was run: as §1
Mus musculus [38] = assay: Tested for number of animal surviving at least 50 days out of 25 animal treated at dose of 15 mg/kg
Mus musculus [39] = assay: Tested for number of animal surviving at least 50 days out of 10 animal treated at dose of 2.5 mg/kg; assay type: functional; how it was run: as §1
Mus musculus [40] = assay: Tested for change in body weight from onset to termination at dose of 1.25 mg/kg; assay type: functional; how it was run: as §2
Mus musculus [41] = assay: Tested for number of animal surviving at least 50 days out of 10 animal treated at dose of mg/kg; assay type: functional; how it was run: as §1
Mus musculus [42] = assay: Tested for number of animal surviving at least 50 days out of 10 animal treated at dose of 5 mg/kg; assay type: functional; how it was run: as §1
Mus musculus [43] = assay: Tested for number of animal surviving at least 50 days out of 5 animal treated at dose of 20 mg/kg; assay type: functional; how it was run: as §1
Mus musculus [44] = assay: Tested for change in body weight from onset to termination at dose of 30 mg/kg; assay type: functional; how it was run: as §2
Mus musculus [45] = assay: Tested for mean survival time treated animal not surviving 50 days as a percentage at dose of 30 mg/kg; assay type: functional; how it was run: as §1
Mus musculus [46] = assay: Tested for number of animal surviving at least 50 days out of 5 animal treated at dose of 10 mg/kg; assay type: functional; how it was run: as §1
Mus musculus [47] = assay: Tested for number of animal surviving at least 50 days out of 5 animal treated at dose of 30 mg/kg; assay type: functional; how it was run: as §1

Compound | Activity (Mus musculus [4]) [%] | Activity (Mus musculus [5]) [%] | Survivors (Mus musculus [6]) | Activity (Mus musculus [7]) [%] | IC50 [8] [µM] | Activity (Mus musculus [11]) [%] | Survivors (Mus musculus [12]) | Activity (Mus musculus [14]) [%] | Activity (Mus musculus [16]) [%] | Activity (Mus musculus [17]) [%] | Activity (Mus musculus [19]) [%] | Activity (Mus musculus [21]) [%] | Activity (Mus musculus [22]) [%] | Activity (Mus musculus [23]) [%] | Activity (Mus musculus [25]) [%] | Survivors (Mus musculus [26]) | Survivors (Mus musculus [27]) | Activity (Mus musculus [28]) [%] | Activity (Mus musculus [29]) [%] | Survivors (Mus musculus [31]) | other results
Cc1c(C)c(O)c(C=O)c(C=O)c1O | 91 | 120 | 2 | 195 | 26 | 138 | 0 | 182 | -2 | -13 | 6 | 21 | 125 | -4 | 127 | 4 | 5 | 27 | -11 | 3 | Survivors (Mus musculus [1]): 3; Survivors (Mus musculus [2]): 3; Activity (Mus musculus [3]): 23%; Survivors (Mus musculus [9]): 0; Activity (Mus musculus [10]): -3%; Activity (Mus musculus [13]): 1%; Survivors (Mus musculus [15]): 0; Survivors (Mus musculus [18]): 2; Activity (Mus musculus [20]): 148%; Mean survival time, treated vs control (T/C) (Mus musculus [24]): 128%; Survivors (Mus musculus [30]): 0
CCCc1c(O)c(C=O)c(C=O)c(O)c1CCC | 150 | 154 | 3 | 178 | 29 | 35 | 0 | 205 | -16 | -15 | 9 | 5 | 202 | -3 | 166 | 4 | 4 | 16 | -15 | 1 | Activity (Mus musculus [32]): -1%; Activity (Mus musculus [3]): 9%; Activity (Mus musculus [10]): 2%; Activity (Mus musculus [33]): 22%; Survivors (Mus musculus [34]): 0; Survivors (Mus musculus [18]): 4; Activity (Mus musculus [20]): 171%; Survivors (Mus musculus [35]): 0; Survivors (Mus musculus [36]): 4; Mean survival time, treated vs control (T/C) (Mus musculus [24]): 138%; Activity (Mus musculus [37]): 88%; Survivors (Mus musculus [38]): 2; Survivors (Mus musculus [39]): 0; Activity (Mus musculus [40]): 10%
CC(=O)Oc1c(C)c(C)c(OC(C)=O)c2c1C(OC(C)=O)OC2OC(C)=O (centres undefined) | 109 | 168 | 1 | 149 | < 25 | 38 | 2 | 109 | -7 | -15 | 5 | 4 | 195 | – | 222 | 3 | 4 | 59 | -14 | 3 | Survivors (Mus musculus [41]): 0; Activity (Mus musculus [33]): 16%; Survivors (Mus musculus [34]): 0; Activity (Mus musculus [13]; 10 mg/kg): -6% and -4%; Survivors (Mus musculus [42]): 0
Cc1c(C)c(O)c(C=O)c(C)c1O | 84 | – | – | 94 | 27 | – | – | – | – | – | – | – | – | 25 | – | – | – | – | – | – | Survivors (Mus musculus [43]): 0; Activity (Mus musculus [44]): 17%; Activity (Mus musculus [45]): 89%; Activity (Mus musculus [13]): 25%; Survivors (Mus musculus [46]): 0; Survivors (Mus musculus [47]): 0
